Rin1 Abl inh = human Rin1-Abl interaction inhibition | P00519+Q13671 | TR-FRET Rin1/Abl binding, biochemical | inhibition, % at 7.35 µM | 360,000 compounds, 0.4% hits | AID 588664; in the data active = inhibition above about 5%, passing the limit was not always enough
MBD2 inh = blocks human MBD2 binding to methylated DNA. AID 686964. 370,000 compounds, 0.31% hits. inhibition, % at 4.4 µM. TR-FRET, MBD2 binding to methylated oligonucleotide. Q9UBB5; in the data active = inhibition above about 13%
Target sequence (Q9UBB5 whole entry, looked up): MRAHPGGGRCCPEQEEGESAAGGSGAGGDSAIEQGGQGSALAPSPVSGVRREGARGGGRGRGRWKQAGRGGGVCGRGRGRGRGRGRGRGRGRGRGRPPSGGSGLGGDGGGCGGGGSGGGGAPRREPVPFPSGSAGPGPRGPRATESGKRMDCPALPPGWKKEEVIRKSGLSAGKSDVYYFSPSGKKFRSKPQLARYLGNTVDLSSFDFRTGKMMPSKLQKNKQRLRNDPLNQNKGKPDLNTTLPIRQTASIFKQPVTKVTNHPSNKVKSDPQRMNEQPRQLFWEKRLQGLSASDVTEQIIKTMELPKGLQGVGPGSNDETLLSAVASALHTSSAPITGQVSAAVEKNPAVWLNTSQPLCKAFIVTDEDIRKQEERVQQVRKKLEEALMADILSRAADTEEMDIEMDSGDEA
Arr AP2 block = blocks beta-arrestin peptide binding to AP2 adaptin. FITC-arrestin peptide / GST-AP2 beads, flow cytometry; AP2 beta2 appendage carries R879A mutation. inhibition, % at 10 µM. 340,000 compounds, 0.31% hits;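 active = inhibition above a set limit, near 3 SD of compounds lacking own fluorescence, cut at about 54% in these data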
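System: GST-tagged AP2 beta2-adaptin appendage (R879A) on 4 µm glutathione beads / Reagent: FITC-arrestin peptide, 50 nM / Detection: HyperCyt-sampled flow cytometry, FL1 channel, ex 488/em 535 nm / Timing: 12 min plus 1 h, RT / Buffer or medium: PBS plus Tween 20 (0.05%) and BSA (0.1%)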
ABHD5-PLIN5 inh = blocks binding of human ABHD5 to perilipin-5 | Split G. princeps luciferase complementation, luminescence, 4 h | inhibition, % at 4 µM | AID 602281 | Q00G26+Q8WTS1 | 360,000 compounds, 0.78% hits;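 active = inhibition above the mean inhibition across every tested compound plus 3 SD, cut at about 22% in these data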
UHRF1 binding = UHRF1 methyl-DNA binding inhibition; Q96T88; UHRF1 binding to methylated oligo, TR-FRET; inhibition, % at 4.4 µM; 370,000 compounds, 0.75% hits; AID 687016; in the data active = inhibition above about 21%;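 also: UHRF1 SRA domain binding a hemimethylated CpG hairpin DNA probe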
B2AR ag = agonists of human beta-2 adrenergic receptor inducing internalization; AID 504454; 340,000 compounds, 0.43% hits; Am2.2-beta2AR cells, FAP receptor internalization, flow cytometry; response, % (no concentration beside the values);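 active = response above a set limit, near 3 SD of response in nonfluorescent compounds, cut at about 42% in these data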
B2AR ag CP1 = human beta-2 adrenergic receptor agonism, cherry pick. shares compounds with B2AR ag. Am2.2-beta2AR cells, FAP surface receptor, flow cytometry; active compounds read low. percent response (surface receptor), % at 10 µM. 1,100 compounds, 25% hits;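 active = surface receptor percent response at or below 58%, roughly 3 SD from nonfluorescent compounds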
FAP fluor counter = flagged in Am2.2 fluorescence counterscreen for beta-2AR agonists | shares compounds with B2AR ag | Am2.2 cells, FAP fluorogen flow cytometry; active compounds read low | calls only at 10 µM | 1,100 tested, under 10 active | AID 588765;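 active = percent response below a set limit in fluorescence channel 1 and below 50% in channel 8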
Numbers stand for hits. An excerpt weighted towards active compounds, which were near 2.5% of everything screened.

Screening C=CCn1c(COc2ccc(C)cc2)nnc1SCC(=O)Nc1cc(Cl)cc(Cl)c1 returned MBD2 inh inactive and UHRF1 binding inactive.
For COc1ccccc1C(CCNCc1ccccc1)c1ccc(OC(C)C)cc1 (centres undefined) the results were Rin1 Abl inh inactive, MBD2 inh inactive, Arr AP2 block inactive, ABHD5-PLIN5 inh inactive, UHRF1 binding inactive, B2AR ag inactive, B2AR ag CP1 inactive and FAP fluor counter inactive.
O=C(Nc1ccc(N2CCCC2)cc1)c1cc(Cl)ccc1Cl was read as Rin1 Abl inh inactive, MBD2 inh inactive, Arr AP2 block inactive, ABHD5-PLIN5 inh inactive, UHRF1 binding inactive, B2AR ag 73, B2AR ag CP1 inactive and FAP fluor counter inactive.
CCN1CCN(c2ccc(NC(=O)c3ccc([N+](=O)[O-])o3)cc2Cl)CC1 was read as Rin1 Abl inh inactive, MBD2 inh inactive, Arr AP2 block inactive, ABHD5-PLIN5 inh inactive, UHRF1 binding inactive, B2AR ag 63, B2AR ag CP1 13 and FAP fluor counter inactive.
Screening C#CCNC(=O)C[C@H]1C[C@@]2(C(=O)OC)C(=C[C@H](COCc3ccccc3)O[C@@H]2C)N(Cc2ccc(Cl)cc2Cl)C1=O returned MBD2 inh inactive and UHRF1 binding inactive.
Cc1ccc(N(C)S(=O)(=O)c2cc(-c3cnc(C4CC4)o3)ccc2C)cc1 was read as Rin1 Abl inh inactive, MBD2 inh inactive, Arr AP2 block inactive, ABHD5-PLIN5 inh inactive, UHRF1 binding inactive, B2AR ag 104, B2AR ag CP1 1.5 and FAP fluor counter inactive.
For Cc1ccc(NC(=O)c2ccc(N3CCOCC3)c([N+](=O)[O-])c2)cc1S(=O)(=O)N1CCOCC1 the results were Rin1 Abl inh inactive, MBD2 inh inactive, Arr AP2 block inactive, ABHD5-PLIN5 inh inactive, UHRF1 binding inactive, B2AR ag 49, B2AR ag CP1 20 and FAP fluor counter inactive.
`CCC1CCCCN1CCCNC(=O)Cn1cnc2sc(C)c(S(=O)(=O)N3CC(C)CC(C)C3)c2c1=O` (centres undefined) gave Rin1 Abl inh inactive, Arr AP2 block inactive, ABHD5-PLIN5 inh inactive, B2AR ag 58.9, B2AR ag CP1 inactive and FAP fluor counter inactive.
`NC(=S)N/N=C/c1ccccc1OC(=O)c1cc2ccccc2oc1=O` gave Rin1 Abl inh inactive, MBD2 inh inactive, Arr AP2 block inactive, ABHD5-PLIN5 inh inactive, UHRF1 binding inactive, B2AR ag inactive, B2AR ag CP1 inactive and FAP fluor counter inactive.
C#CCOCCOCCOCCNc1nc(N2CCN(C(=O)[C@H]([C@@H](C)CC)n3cc(CCCCN)nn3)CC2)nc(N2CCN(C(=O)[C@H](CCCCN)n3cc(CCCC)nn3)CC2)n1 was read as Rin1 Abl inh inactive, MBD2 inh inactive, Arr AP2 block inactive, ABHD5-PLIN5 inh inactive, UHRF1 binding inactive and B2AR ag inactive.
Screening COC(=O)[C@]12C[C@H](CC(=O)N3CCCC3)C(=O)N(Cc3ccc(Cl)cc3Cl)C1=C[C@H](C(C)(C)C)O[C@@H]2C returned MBD2 inh inactive and UHRF1 binding inactive.
For Cc1ccc(N=CC=C2OC(C)(C)C(C)(C)O2)c(C)c1 the results were Rin1 Abl inh inactive, MBD2 inh inactive, Arr AP2 block inactive, ABHD5-PLIN5 inh inactive, UHRF1 binding inactive and B2AR ag inactive.
For COc1cc(/C=C2/C(=O)NN(c3cccc(F)c3)C2=O)ccc1OC(=O)c1ccco1 the results were Rin1 Abl inh inactive, MBD2 inh inactive, Arr AP2 block inactive, ABHD5-PLIN5 inh inactive, UHRF1 binding inactive, B2AR ag 47, B2AR ag CP1 inactive and FAP fluor counter inactive.
COc1ccc(CNCCC(c2ccc(OC(C)C)cc2)c2ccccc2OC)cc1OC (centres undefined) was read as Rin1 Abl inh inactive, MBD2 inh inactive, Arr AP2 block inactive, ABHD5-PLIN5 inh inactive, UHRF1 binding inactive, B2AR ag inactive, B2AR ag CP1 inactive and FAP fluor counter inactive.
Screening CC(C)CN1C(=O)[C@]2(CC(=O)N(C)C2c2ccccc2)c2cc(-n3cc(-c4ccccc4)nn3)ccc21 (some centres undefined) returned MBD2 inh inactive and UHRF1 binding inactive.
Screening CCCCCC(=O)NC1CCCCN(Cc2ccc(C)cc2)C1=O (centres undefined) returned MBD2 inh inactive and UHRF1 binding inactive.
CCN(CC)S(=O)(=O)c1ccc(N2CCCC2)c(NC(=O)C2=NN(c3ccccc3)C(=O)CC2)c1 was read as Rin1 Abl inh inactive, MBD2 inh inactive, Arr AP2 block inactive, ABHD5-PLIN5 inh inactive, UHRF1 binding inactive, B2AR ag 47, B2AR ag CP1 inactive and FAP fluor counter inactive.
COc1ccc(CNCCC(c2ccc(OC(C)C)cc2)c2ccccc2OC)cc1 (centres undefined) was read as Rin1 Abl inh inactive, MBD2 inh inactive, Arr AP2 block inactive, ABHD5-PLIN5 inh inactive, UHRF1 binding inactive, B2AR ag inactive, B2AR ag CP1 inactive and FAP fluor counter inactive.
Screening CC1CCCN(C(C(=O)Nc2ccc3c(c2)OCO3)c2ccccc2)C1 (centres undefined) returned Rin1 Abl inh inactive, MBD2 inh inactive, Arr AP2 block inactive, ABHD5-PLIN5 inh inactive, UHRF1 binding inactive, B2AR ag inactive, B2AR ag CP1 inactive and FAP fluor counter inactive.
O=C(Nc1ccc(N2CCCC2)cc1)c1ccc(Cl)cc1Cl was read as Rin1 Abl inh inactive, MBD2 inh inactive, Arr AP2 block inactive, ABHD5-PLIN5 inh inactive, UHRF1 binding inactive and B2AR ag inactive.
Screening OC[C@H]1CC[C@@H]2O[C@H](CCc3ccc(-c4ccc(F)cc4)cc3)[C@@H](n3cc(C4CC4)nn3)C[C@@H]2O1 returned MBD2 inh inactive and UHRF1 binding inactive.
Screening COC(=O)c1ccc(C(=O)OC)c(NC(=O)CSc2cccc[n+]2[O-])c1 returned Rin1 Abl inh inactive, MBD2 inh inactive, Arr AP2 block inactive, ABHD5-PLIN5 inh inactive, UHRF1 binding inactive, B2AR ag inactive, B2AR ag CP1 inactive and FAP fluor counter inactive.
For COC(=O)C(Cc1ccccc1)NC(=O)C(CC(C)C)NC(=O)OC(C)(C)C (centres undefined) the results were Rin1 Abl inh inactive, MBD2 inh inactive, Arr AP2 block inactive, ABHD5-PLIN5 inh inactive, UHRF1 binding inactive and B2AR ag inactive.
COc1ccc(-n2nc3c(N4CCC(C(=O)NCCc5ccco5)CC4)nnc(C)c3c2C)cc1 was read as Rin1 Abl inh inactive, MBD2 inh inactive, Arr AP2 block inactive, ABHD5-PLIN5 inh inactive, UHRF1 binding inactive and B2AR ag inactive.
`O=C(Nc1cccc(-c2nc3ncccc3o2)c1)c1sc2cc(Cl)ccc2c1Cl` gave Rin1 Abl inh inactive, MBD2 inh inactive, Arr AP2 block inactive, ABHD5-PLIN5 inh inactive, UHRF1 binding inactive, B2AR ag 42, B2AR ag CP1 12 and FAP fluor counter inactive.
Screening COc1ccc(C(=O)C(CN2CCOCC2)c2ccccc2)cc1 (centres undefined) returned Rin1 Abl inh inactive, MBD2 inh inactive, Arr AP2 block inactive, ABHD5-PLIN5 inh inactive, UHRF1 binding inactive and B2AR ag inactive.
CC1CCCN(C(=O)C(C)Sc2nc(-c3ccccc3)cc(C(F)(F)F)n2)C1 (centres undefined) was read as Rin1 Abl inh inactive, MBD2 inh inactive, Arr AP2 block inactive, ABHD5-PLIN5 inh inactive, UHRF1 binding inactive, B2AR ag inactive, B2AR ag CP1 inactive and FAP fluor counter inactive.

Screening results deposited in PubChem by several laboratories.
